# Measurements: PubChem BioAssay AID602285 (Broad Institute, 2012)
# Activity calls are given as the source filed them.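 How the source made its calls: active means AC50 at or below twice the top valid dose for that sample, with falling signal; inconclusive means flat curve with inhibition of 30 to 70%, or poor fit; inactive means activity in the wrong direction, plus the rest.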
# Molecular target: Scavenger receptor class B member 1 (Mus musculus) (UniProt Q61009)
# Test: SR-BI mediated DiI-HDL lipid uptake blockers – ldlA[mSR-BI] CHO cells, fluorescence plate reader, dry powder, set 8, dose response (AID 602285)
# Details: 3 h
# In short: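 Test system: CHO ldlA cells overexpressing mouse SR-BI | Compound dosing: Pin-transferred compounds, dose series | Technique: Washed-cell DiI fluorescence, ex 550/em 595 nm | Schedule: Overnight cell plating, then 3 h compound and DiI-HDL exposure at 37 °C | Probe or stimulus: DiI-labelled HDL, 10 µg protein/mL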
# Scavenger receptor class B member 1 (Mus musculus), sequence (Q61009 whole entry, looked up): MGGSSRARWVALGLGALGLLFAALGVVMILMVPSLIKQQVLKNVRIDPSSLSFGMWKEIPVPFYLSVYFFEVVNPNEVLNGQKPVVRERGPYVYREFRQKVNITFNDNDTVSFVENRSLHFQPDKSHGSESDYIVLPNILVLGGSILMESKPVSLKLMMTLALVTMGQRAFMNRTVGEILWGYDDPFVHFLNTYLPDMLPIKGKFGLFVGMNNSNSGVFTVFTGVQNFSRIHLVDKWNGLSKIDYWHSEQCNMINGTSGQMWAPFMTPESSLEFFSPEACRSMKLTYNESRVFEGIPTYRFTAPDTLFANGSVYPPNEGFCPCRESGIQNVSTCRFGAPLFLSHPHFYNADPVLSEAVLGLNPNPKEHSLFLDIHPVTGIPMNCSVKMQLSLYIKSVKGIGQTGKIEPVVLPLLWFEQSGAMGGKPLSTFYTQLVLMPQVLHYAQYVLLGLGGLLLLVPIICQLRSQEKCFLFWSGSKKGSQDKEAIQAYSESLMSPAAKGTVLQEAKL
row,Compound,AC50
1,C[C@@H]1CN([C@H](C)CO)C(=O)c2cc(N(C)C)ccc2O[C@H]1CN(C)S(=O)(=O)c1ccc(Cl)cc1,628 nM
2,COc1ccc(CN(C)C[C@@H]2Oc3ccc(NC(=O)Cc4cn(C)c5ccccc45)cc3C(=O)N([C@H](C)CO)C[C@H]2C)cc1,2550 nM
3,COc1ccc(S(=O)(=O)N(C)C[C@@H]2Oc3ccc(NC(=O)Cc4cn(C)c5ccccc45)cc3C(=O)N([C@H](C)CO)C[C@H]2C)cc1,2010 nM
4,Cc1noc(C)c1NC(=O)N(C)C[C@H]1Oc2cc(C#CCC3CCCC3)ccc2S(=O)(=O)N([C@H](C)CO)C[C@@H]1C,94 nM
5,C[C@@H]1CN([C@H](C)CO)C(=O)Cc2cc(NC(=O)Cc3cn(C)c4ccccc34)ccc2O[C@H]1CN(C)S(=O)(=O)c1ccc(F)cc1,33200 nM
6,C[C@@H]1CN([C@H](C)CO)C(=O)c2cc(NC(=O)Cc3cn(C)c4ccccc34)ccc2O[C@@H]1CN(C)S(=O)(=O)c1ccc(Cl)cc1,11500 nM
7,C[C@@H]1CN([C@H](C)CO)C(=O)c2cc(NC(=O)c3ccncc3)ccc2O[C@H]1CN(C)S(=O)(=O)c1ccc(Cl)cc1,593 nM
8,C[C@@H]1CN([C@H](C)CO)C(=O)c2cc(NS(C)(=O)=O)ccc2O[C@H]1CN(C)S(=O)(=O)c1ccc(Cl)cc1,1640 nM
9,C[C@@H]1CN([C@H](C)CO)C(=O)c2cc(NC(=O)Cc3cn(C)c4ccccc34)ccc2O[C@H]1CN(C)S(=O)(=O)c1cccs1,2360 nM
10,C[C@@H]1CN([C@@H](C)CO)C(=O)c2cc(NC(=O)Cc3cn(C)c4ccccc34)ccc2O[C@H]1CN(C)S(=O)(=O)c1ccc(Cl)cc1,912 nM
11,C[C@@H]1CN([C@H](C)CO)C(=O)c2cc(NC(=O)Cn3cnnn3)ccc2O[C@H]1CN(C)S(=O)(=O)c1ccc(Cl)cc1,10300 nM
12,COCC(=O)N1CCc2cc(-c3csc(NC(=O)c4cc(OC)cc(OC)c4)n3)ccc21,< 15 nM
13,O=C(C[C@H]1CC[C@H](NC(=O)CC2CC2)[C@@H](CO)O1)NCc1ccc(Cl)cc1,> 70000 nM (inactive)
14,C[C@@H]1CN([C@H](C)CO)C(=O)c2cc(NS(=O)(=O)c3cn(C)cn3)ccc2O[C@H]1CN(C)S(=O)(=O)c1ccc(Cl)cc1,3390 nM
15,C[C@@H]1CN([C@H](C)CO)C(=O)c2cc(NC(=O)Cc3cn(C)c4ccccc34)ccc2O[C@H]1CN(C)C(=O)Nc1ccccc1,4920 nM
16,C[C@@H]1CN([C@H](C)CO)C(=O)c2cc(NS(=O)(=O)c3ccccc3)ccc2O[C@H]1CN(C)S(=O)(=O)c1ccc(Cl)cc1,3160 nM
17,C[C@@H]1CN([C@H](C)CO)C(=O)c2cc(NC(=O)CCCCCC(=O)Nc3ccccc3N)ccc2O[C@H]1CN(C)S(=O)(=O)c1ccc(Cl)cc1,563 nM
18,C[C@H](CO)N1C[C@H](C)[C@H](CN(C)C)Oc2c(NS(C)(=O)=O)cccc2C1=O,> 70000 nM (inactive)
19,COc1ccc(NC(=O)Nc2ccc3c(c2)C(=O)N([C@H](C)CO)C[C@@H](C)[C@H](CN(C)S(=O)(=O)c2ccc(Cl)cc2)O3)cc1,304 nM
20,C[C@H](CO)N1C[C@H](C)[C@@H](CN(C)S(=O)(=O)c2ccc(Cl)cc2)Oc2ccc(NC(=O)Cc3cn(C)c4ccccc34)cc2C1=O,8910 nM
21,C[C@H]1CN([C@@H](C)CO)C(=O)c2cc(NC(=O)Cc3cn(C)c4ccccc34)ccc2O[C@@H]1CN(C)S(=O)(=O)c1ccc(Cl)cc1,17400 nM
22,C[C@@H]1CN([C@H](C)CO)C(=O)c2cc(NC(=O)Cc3cn(C)c4ccccc34)ccc2O[C@H]1CN(C)C(=O)Nc1ccc(C(F)(F)F)cc1,2180 nM
23,COc1ccc(S(=O)(=O)Nc2ccc3c(c2)C(=O)N([C@H](C)CO)C[C@@H](C)[C@H](CN(C)S(=O)(=O)c2ccc(Cl)cc2)O3)cc1,2690 nM
24,C[C@@H]1CN([C@H](C)CO)C(=O)c2cc(NC(=O)Cc3cn(C)c4ccccc34)ccc2O[C@H]1CN(C)Cc1ccc(C(F)(F)F)cc1,653 nM
25,C[C@@H]1CN([C@@H](C)CO)C(=O)Cc2cc(NC(=O)CCCN(C)C)ccc2O[C@H]1CN(C)Cc1ccncc1,> 70000 nM (inactive)

# Same assay, conditions: 3 h, at 11 µM (top of the series)
row,Compound,"activity change, negative = inhibition"
1,C[C@@H]1CN([C@H](C)CN)C(=O)c2cc(NC(=O)Cc3cn(C)c4ccccc34)ccc2O[C@H]1CN(C)S(=O)(=O)c1ccc(Cl)cc1,inactive

# Same assay, conditions: 3 h, at 35 µM (top of the series)
row,Compound,"activity change, negative = inhibition"
1,Cc1ccc(S(=O)(=O)Nc2ccc3c(c2)C(=O)N([C@H](C)CO)C[C@@H](C)[C@H](CN(C)S(=O)(=O)c2ccc(Cl)cc2)O3)cc1,inactive
2,CO[C@H]1CN(C)C(=O)c2ccc(NC(=O)C3CCCC3)cc2OC[C@@H](C)N(C(=O)CC2CC2)C[C@@H]1C,inactive
